Results reported in PubChem BioAssay.
Records with an inconclusive call do not appear.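 Rule for the calls, unless noted: active = viability at or below 27.92% in each of two runs, the all-compound median minus 4 SD; inconclusive = no clear call, values can overlap the other calls; inactive = the rest.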

Columns and labels:
[1] = S. cerevisiae growth inhibition in permissive medium (OD615), pilot counter-assay for S. cerevisiae lifespan shortening project, permissive growth control (AID 705;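 active = growth inhibition above 25% in both replicates, a cutoff set 3 SD above the mean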); settings: OD615, 24 h, at 10 µM, hits give high values
Procedure, shortened: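 System: engineered DeaD yeast; Medium: permissive raffinose/galactose medium; Compound dosing: 10 µM single dose, 0.25% DMSO; Incubation: 4 h cell pre-growth, 24 h exposure at 30 °C; Technique: OD at 615 nm; Evaluation: growth inhibition from lowered OD615 after 24 h.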

[2] = S. cerevisiae growth inhibition in restrictive medium, OD615, pilot screen, restrictive growth control, yeast lifespan reduction project (AID 706;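 active = growth inhibition above a set limit, 3 SD over mean compound inhibition, in both replicates, cut at about 43% in these data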;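 note: modified DeaD lifespan yeast strain shifted to restrictive glucose medium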); settings: OD615, 48 h, at 10 µM, hits give high values
Procedure, shortened: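 Material: modified S. cerevisiae; buffer or medium: CSMM-D glucose medium; doses: one concentration, 10 µM final, 0.25% DMSO; incubation: 48 h compound exposure at 30 °C; detection: optical density at 615 nm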

[3] = doxorubicin toxicity protection in MRP-1 cells – H69AR cells, CellTiter-Glo, duplicate, MRP-1 activator project, pilot screen (AID 807;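 active = viability increase at or above a cutoff of the median across tested compounds plus 3 SD, cut at about 8.5% in these data, passing the limit was not always enough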;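 note: compound pretreatment 18-22 h then 72 h combined with doxorubicin; 0% = doxorubicin alone and 100% = vehicle without doxorubicin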); settings: H69AR viability with doxorubicin, CellTiter-Glo luminescence; at 10 µM; hits give high values
[4] = viability of HCT116 without oncogenic beta-catenin – human colon tumor cells, pilot screen (AID 823;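 active = cell viability at or below a set limit in both duplicate runs, the limit being the all-compound median minus 4 SD, cut at about 23% in these data, passing the limit was not always enough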;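 note: 0% = wells killed by 20 µM Hyamine and 100% = untreated DMSO cell wells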); settings: HCT116 beta-catenin knockout viability, CellTiter-Glo, 60 h; at 10 µM; hits give low values
[5] = viability of PTEN-null HCT116 cells – cell-based, HCT116 clonal line, CellTiter-Glo, pilot screen (AID 824); settings: HCT116 PTEN-deleted viability, 60 h, at 10 µM, hits give low values;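 note: 0% = 20 µM Hyamine control and 100% = vehicle cell control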
[6] = RAM pathway blockade in budding yeast – dse1pr::URA3 reporter, 5-FOA selection, pilot screen (AID 869;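 active = inhibition over a set limit, the all-compound mean plus 3 SD, in both replicate runs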;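 note: 0% = DMSO wells with no growth and 100% = 10 µM 1-NA-PP1 with full growth; RAM network block rescues cells from 5-FOA so hits raise OD615 growth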); settings: S. cerevisiae dse1pr::URA3 5-FOA growth, OD615, 2 d; at 10 µM; hits give high values; strain carries analog-sensitive mutant Cbk1 kinase
[7] = RAM signaling pathway blockade in yeast – S. cerevisiae, Pdr1DBD-CYC8 efflux-inhibited sensitized strain, primary screen (AID 1298;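 active = RAM network inhibition above 8.4% in each of two replicates, 3 SD over the compound average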;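 note: 0% = DMSO untreated cells without growth and 100% = 10 µM 1-NA-PP1 full growth; higher means more yeast growth rescued from 5-FOA killing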); settings: S. cerevisiae cbk1-as DSE1-URA3 strain, 5-FOA growth OD615, 2 d; at 50 µM; hits give high values

Cn1c(-n2c(CCN3C(=O)c4ccccc4C3=O)nc3ccccc3c2=O)nc2ccccc21
inactive: growth inhibition [1] 1.63% | growth inhibition [2] -2.29% | viability increase [3] -4.94% | viability [4] 68.2% | viability [5] 81.2% | inhibition [6] 0.65% | RAM network inhibition [7] 2.45%

O=C(Nc1nccs1)c1ccc(S(=O)(=O)N2CCCCC2)cc1
inactive: growth inhibition [1] -9.01% | growth inhibition [2] -1.44% | viability increase [3] 0.89% | viability [4] 94% | viability [5] 90% | inhibition [6] 1.73% | RAM network inhibition [7] 5.88%

CCOC(=O)N1CCN(C(=O)c2ccccc2Oc2ccccc2)CC1
inactive: growth inhibition [1] -5.57% | growth inhibition [2] 0.11% | viability increase [3] -1.94% | viability [4] 91% | viability [5] 93.3% | inhibition [6] -0.56% | RAM network inhibition [7] 0.52%

Cc1ccc(/C=N/c2sc3c(c2C#N)CCC3)s1
inactive: growth inhibition [1] -1.95% | growth inhibition [2] -5.03% | viability increase [3] -0.97% | viability [4] 96.1% | viability [5] 93.8% | inhibition [6] 1.21% | RAM network inhibition [7] 7%

COc1cc(SC)ccc1C(=O)Nc1ccc2c(c1)CCN2S(C)(=O)=O
inactive: growth inhibition [1] -4.62% | growth inhibition [2] -7.36% | viability increase [3] 0.15% | viability [4] 100% | viability [5] 94.2% | inhibition [6] 3.22% | RAM network inhibition [7] 4.39%

O=C(CC1Oc2ccccc2NC1=O)NCCCN1CCN(Cc2ccccc2)CC1 (configuration not stated)
inactive: growth inhibition [1] 2.54% | growth inhibition [2] -3.21% | viability increase [3] -3.71% | viability [4] 94.3% | viability [5] 93.3% | inhibition [6] 1.56% | RAM network inhibition [7] 5.35%

CCn1c(=O)c2cc(C(=O)N3CCOCC3)sc2c2ccccc21
inactive: growth inhibition [1] -8.55% | growth inhibition [2] -14.5% | viability increase [3] -3.34% | viability [4] 102% | viability [5] 87.3% | inhibition [6] 0.84% | RAM network inhibition [7] 2.72%

CCN1CCN(CC(=O)NC2CCCC2)C(=O)C1=O
inactive: growth inhibition [1] 5.56% | growth inhibition [2] -5% | viability increase [3] 0.46% | viability [4] 114% | viability [5] 94.9% | inhibition [6] 1.52% | RAM network inhibition [7] 1.79%

CCCCOC(=O)c1ccc(NC(=O)CSCc2n[nH]c(=O)[nH]2)cc1
inactive: growth inhibition [1] -1.44% | growth inhibition [2] -3.24% | viability increase [3] 0.11% | viability [4] 98.3% | viability [5] 102% | inhibition [6] 0.475% | RAM network inhibition [7] 1.48%

C#CCn1c(=NC(=O)CN2C(=O)CCC2=O)sc2cccc(C)c21
inactive: growth inhibition [1] -15.5% | growth inhibition [2] -1.5% | viability increase [3] -3.32% | viability [4] 93.3% | viability [5] 88.8% | inhibition [6] 1.89% | RAM network inhibition [7] 2.03%

CCOC(=O)CSCc1nc(-c2ccc(Cl)cc2)oc1C
inactive: growth inhibition [1] -11.6% | growth inhibition [2] -8.34% | viability increase [3] 1.98% | viability [4] 94.8% | viability [5] 89.8% | inhibition [6] 1.97% | RAM network inhibition [7] -1.32%

CC1CCCC(NC(=O)CSc2nnnn2C)C1C (configuration not stated)
inactive: growth inhibition [1] -6.17% | growth inhibition [2] -10.1% | viability increase [3] 1.61% | viability [4] 95.5% | viability [5] 101% | inhibition [6] 1.29% | RAM network inhibition [7] 2.27%

Cc1cc2cc(CNC(=O)Cc3cccs3)ccc2n1C
inactive: growth inhibition [1] -14.6% | growth inhibition [2] 3.17% | viability increase [3] -4.96% | viability [4] 74.9% | viability [5] 69% | inhibition [6] 3.38% | RAM network inhibition [7] 8.91%

COc1ccc(Cl)cc1NC(=O)C1CSC(c2ccncc2)=N1 (configuration not stated)
inactive: growth inhibition [1] 1.68% | growth inhibition [2] -12.2% | viability increase [3] -8.24% | viability [4] 65.2% | viability [5] 61.5% | inhibition [6] 0.41% | RAM network inhibition [7] 5.11%

CCCCSc1nc(N)c(NC(=O)c2ccco2)c(=O)[nH]1
inactive: growth inhibition [1] -12.7% | growth inhibition [2] -14.2% | viability increase [3] -2% | viability [4] 101% | viability [5] 93.4% | inhibition [6] 1.58% | RAM network inhibition [7] 0.8%

c1ccc(CNc2nc3ccccc3[nH]2)cc1
inactive: growth inhibition [1] -4.7% | growth inhibition [2] 2.9% | viability increase [3] -5.29% | viability [4] 75.8% | viability [5] 80.7% | inhibition [6] 1.3% | RAM network inhibition [7] 0.44%

CCCc1nnc(NC(=O)CC(=O)OCC)s1
inactive: growth inhibition [1] 6.47% | growth inhibition [2] -8.03% | viability increase [3] -1.07% | viability [4] 97% | viability [5] 93.1% | inhibition [6] 0.96% | RAM network inhibition [7] -0.11%

c1ccc(-c2noc(CN3CCN(c4ccccc4)CC3)n2)cc1
inactive: growth inhibition [1] -8.41% | growth inhibition [2] 2.94% | viability increase [3] -2.27% | viability [4] 94.5% | viability [5] 97.3% | inhibition [6] 0.125% | RAM network inhibition [7] 3.29%

COc1ccccc1CNc1ncnc2c1cnn2-c1ccccc1
inactive: growth inhibition [1] -13.5% | growth inhibition [2] -7.05% | viability increase [3] -4.76% | viability [4] 74.2% | viability [5] 79% | inhibition [6] 0.575% | RAM network inhibition [7] 0.57%

CC1(C)CC(=O)C=C(NCCN2CCN(C(=O)Nc3ccc(Cl)c(Cl)c3)CC2)C1
inactive: growth inhibition [1] 13.1% | growth inhibition [2] 8.88% | viability increase [3] -3.81% | viability [4] 94.8% | viability [5] 90.1% | inhibition [6] -0.235% | RAM network inhibition [7] 3.08%

COc1ccc(S(=O)(=O)Cc2ccc(C(=O)NCc3cccs3)o2)cc1
inactive: growth inhibition [1] -2.92% | growth inhibition [2] -21.2% | viability increase [3] -4.71% | viability [4] 94.7% | viability [5] 87.1% | inhibition [6] 1.21% | RAM network inhibition [7] 3.04%

CCOC(=O)N1CCC(N2Cc3cccc(C(=O)Nc4ccc(OC)c(OC)c4)c3C2=O)CC1
inactive: growth inhibition [1] -7.4% | growth inhibition [2] -0.92% | viability increase [3] -3.99% | viability [4] 66.2% | viability [5] 66.8% | inhibition [6] 2.03% | RAM network inhibition [7] 1.98%

Cc1ccc2oc(=O)c3cnn(CC(=O)NCCN(C)C)c3c2c1
inactive: growth inhibition [1] -13% | growth inhibition [2] -11.6% | viability increase [3] 0.12% | viability [4] 101% | viability [5] 97.7% | inhibition [6] 0.365% | RAM network inhibition [7] 0.55%

O=C(Nc1ccon1)c1cccc(C(F)(F)F)c1
inactive: growth inhibition [1] -9.21% | growth inhibition [2] -5.36% | viability increase [3] 2.41% | viability [4] 104% | viability [5] 101% | inhibition [6] 0.075% | RAM network inhibition [7] 0.62%

COc1ccc(Cn2c(=O)[nH]c3cc(C(=O)NCCCN4CCCCC4)ccc3c2=O)cc1
inactive: growth inhibition [1] -4.93% | growth inhibition [2] -8.5% | viability increase [3] -2.31% | viability [4] 74.5% | viability [5] 77.4% | inhibition [6] 0.53% | RAM network inhibition [7] 4.83%

Cc1cc(Nc2cc(F)ccc2C)n2ncnc2n1
inactive: growth inhibition [1] -2.42% | growth inhibition [2] 9.4% | viability increase [3] -0.28% | viability [4] 102% | viability [5] 97.3% | inhibition [6] 3.77% | RAM network inhibition [7] 4.19%

CC(=O)Nc1cc2c(cc1C(=O)c1ccccc1)OCCO2
inactive: growth inhibition [1] -3.76% | growth inhibition [2] 7.87% | viability increase [3] -0.99% | viability [4] 95.2% | viability [5] 92.9% | inhibition [6] 1.35% | RAM network inhibition [7] 0.89%

Cc1ccccc1OCC(O)Cn1c(NCCN(C)C)nc2c1c(=O)n(C)c(=O)n2C (configuration not stated)
inactive: growth inhibition [1] -13.3% | growth inhibition [2] 2.24% | viability increase [3] -1.92% | viability [4] 93.5% | viability [5] 99.4% | inhibition [6] 2.01% | RAM network inhibition [7] 1.15%

CCOC(=O)c1[nH]c2c(c1C)C(=O)CC(c1ccc(N(C)C)cc1)C2 (configuration not stated)
inactive: growth inhibition [1] -3.69% | growth inhibition [2] -0.995% | viability increase [3] -3.6% | viability [4] 77% | viability [5] 71.7% | inhibition [6] 2.3% | RAM network inhibition [7] 1.32%

CCCn1c(CCNC(=O)c2cccs2)nc2ccccc21
inactive: growth inhibition [1] -1.19% | growth inhibition [2] 4.79% | viability increase [3] -0.97% | viability [4] 94.9% | viability [5] 91.5% | inhibition [6] 1.37% | RAM network inhibition [7] 4.94%

CCCCCn1c(SC(C)C(C)=O)nc2c1c(=O)[nH]c(=O)n2C (configuration not stated)
inactive: growth inhibition [1] -25.6% | growth inhibition [2] -33.8% | viability increase [3] -0.88% | viability [4] 94.4% | viability [5] 88% | inhibition [6] 2.36% | RAM network inhibition [7] 2.16%

CCOCCCNC(=O)C(NC(=O)c1cnccn1)c1ccc(OC)cc1 (configuration not stated)
inactive: growth inhibition [1] -8.29% | growth inhibition [2] -6.63% | viability increase [3] 1.76% | viability [4] 102% | viability [5] 95.7% | inhibition [6] 1.81% | RAM network inhibition [7] 2.15%

O=C(OCn1nnc2ccccc2c1=O)c1cccs1
inactive: growth inhibition [1] -7.72% | growth inhibition [2] 2.16% | viability increase [3] -0.21% | viability [4] 103% | viability [5] 95.9% | inhibition [6] 0.24% | RAM network inhibition [7] 3.6%

Cn1cccc1Cc1nnc(SCC(=O)NC2CCCC2)n1-c1ccc(F)cc1
inactive: growth inhibition [1] 1.76% | growth inhibition [2] 6.74% | viability increase [3] -2.12% | viability [4] 104% | viability [5] 96.7% | inhibition [6] 0.675% | RAM network inhibition [7] 3.25%

Cn1cc(SCC(=O)N2CCN(c3ccccc3)CC2)c2ccccc21
inactive: growth inhibition [1] -0.395% | growth inhibition [2] 11.5% | viability increase [3] -4.68% | viability [4] 91.3% | viability [5] 88.4% | inhibition [6] 1.52% | RAM network inhibition [7] 7.36%

CC(=O)C1=C(C)NC(=O)NC1c1ccccc1 (configuration not stated)
inactive: growth inhibition [1] -7.36% | growth inhibition [2] -18.6% | viability increase [3] -2.61% | viability [4] 87.3% | viability [5] 91.5% | inhibition [6] 1.03% | RAM network inhibition [7] 5.38%
